From ChEMBL document CHEMBL1137668, “Activities of several classes of acyclic nucleoside phosphonates against camelpox virus replication in different cell culture models” (Antimicrob Agents Chemother, 2007) come the findings set out here.

Activity calls are given as the source filed them. The rule behind the calls is not given here. Bounds are passed on as bounds.

Data set [1] concerns Camelpox virus. Description: Antiviral activity against Camelpox virus CML1 infected in HEL299 cells assessed as inhibition of virus-induced cytopathic effect after 6 days by Giemsa staining. The format is functional, organism-based. The following applies: CML1, HEL 299, 144 h. (In general: Damage to the host cells serves as the signal in cytopathic effect assays.)
The subject of data set [2] is Camelpox virus. Description: Antiviral activity against Camelpox virus CML14 infected in HEL299 cells assessed as inhibition of virus-induced cytopathic effect after 6 days by Giemsa staining. It is filed as functional, organism-based. The following applies: CML14, HEL 299, 144 h.
Data set [3] can be described thus: Cytotoxicity against HEL299 cells after 4 days by Z1 Coulter counting analysis. The format is cell-based, HEL 299. The following applies: human, HEL299 cells. In a few lines: (§1)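 Cell growth inhibition: HEL cells were seeded at 3.5 × 10³ per well and PHKs at 5 × 10³ per well. Serial dilutions were added in duplicate after 1 day (HEL) or 3 days (PHK). After 4 days with compound, cells were trypsinized and counted with a Coulter counter (8 μm lower limit). CC50 is the concentration reducing growth by 50%, mean ± SD of at least two experiments.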

Data set [4] is described as follows: Selectivity index, ratio of CC50 for HEL299 cells to EC50 for Camelpox virus CML1 infected in HEL299 cells. It is filed as toxicity, cell-based, HEL 299. The following applies: human, HEL299 cells; read-out: Ratio CC50/IC50.
Data set [5] can be described thus: Selectivity index, ratio of CC50 for HEL299 cells to EC50 for Camelpox virus CML14 infected in HEL299 cells. It is filed as toxicity, cell-based, HEL 299. The following applies: human, HEL299 cells; read-out: Ratio CC50/IC50.
Data set [6] relates to Camelpox virus. Description: Antiviral activity against Camelpox virus CML1 infected in human PHK assessed as inhibition of virus-induced cytopathic effect after 6 days by Giemsa staining. The following applies: CML1, 144 h. The format is functional, organism-based.
The test system of data set [7] is Camelpox virus. Briefly: Antiviral activity against Camelpox virus CML14 infected in human PHK assessed as inhibition of virus-induced cytopathic effect after 6 days by Giemsa staining. The following applies: CML14, 144 h. It is filed as functional, organism-based.
The nature of data set [8]: Cytotoxicity against human PHK after 4 days by Z1 Coulter counting analysis. The following applies: PHK cells. In a few lines: as §1
Data set [9] in a line: Selectivity index, ratio of CC50 for human PHK to EC50 for Camelpox virus CML1 infected in human PHK.
Data set [10] in a line: Selectivity index, ratio of CC50 for human PHK to EC50 for Camelpox virus CML14 infected in human PHK.
Data set [11] concerns Camelpox virus. Description: Antiviral activity against Camelpox virus CML1 infected in HEL299 cells assessed as reduction in viral titer after 6 days postinfection by virus yield reduction assay. The following applies: for EC99: CML1, HEL 299, 144 h; for Activity: HEL 299. It is filed as functional.
For data set [12], the system named is Camelpox virus. Briefly: Antiviral activity against Camelpox virus CML14 infected in HEL299 cells assessed as reduction in viral titer after 6 days postinfection by virus yield reduction assay. The format is functional. The following applies: for Activity: HEL 299; for EC99: CML14, HEL 299, 144 h.
For data set [13], the system named is Camelpox virus. Description: Antiviral activity against Camelpox virus CML1 infected in human PHK assessed as reduction in viral titer after 6 days postinfection by virus yield reduction assay. The format is functional. The following applies: for EC99: CML1, 144 h.
The test system of data set [14] is Camelpox virus. Briefly: Antiviral activity against Camelpox virus CML14 infected in human PHK assessed as reduction in viral titer after 6 days postinfection by virus yield reduction assay. It is filed as functional. The following applies: for EC99: CML14, 144 h.
The test system of data set [15] is Camelpox virus. Briefly: Antiviral activity against Camelpox virus CML1-induced cytopathic effect in human PHK raft culture assessed as full protection of differentiated epithelium at 65 uM treated after 7 days postinfection. The format is functional, organism-based.
Data set [16] concerns Camelpox virus. Briefly: Antiviral activity against Camelpox virus CML1 infected in differentiated human PHK raft culture assessed as reduction in viral titer determined in HEL299 cells treated after 7 days postinfection by virus yield reduction assay. The format is functional. The following applies: CML1, HEL 299, 168 h.

In the case of `Nc1ccn(C[C@@H](CO)OCP(=O)(O)O)c(=O)n1.O.O` [CIDOFOVIR], the concentration giving a half-maximal response (EC50) turned out to be 8.2 µM with Camelpox virus [1], 6.6 µM in the data set with Camelpox virus [2], 5.3 µM in the data set on Camelpox virus [6] and 8.8 µM in the data set with Camelpox virus [7]. In addition, the figures for the 50% cytotoxic concentration (CC50) at 96 h in data set [3] and in data set [8] were 192 µM and 7 µM, respectively. Also, the selectivity ratio in data set [4] is 23; in data set [5], 29. The “Ratio CC50/IC50” value in [9] and in data set [10] was 1 each time. Moreover, the EC99 was 58 µM in the data set on Camelpox virus [11], 16 µM with Camelpox virus [13] and 6 µM in the data set with Camelpox virus [16]. For the same compound, the Activity result in the data set on Camelpox virus [11], with Camelpox virus [12], with Camelpox virus [13] and in the data set on Camelpox virus [14] was “Dose-dependent effect” each time. For the same compound, in the data set on Camelpox virus [15], the outcome was Active.

Turning to `C[C@H](COC1=CC(N)N(O)C(N)=N1)OCP(=O)(O)O` (stereo partly specified), the EC50 in the data set with Camelpox virus [1] is 1.6 µM; in the data set on Camelpox virus [2], 2 µM; in the data set with Camelpox virus [6] it was 3.9 µM; in the data set with Camelpox virus [7] it was 4.6 µM. For the same compound, the 50% cytotoxic concentration (CC50) at 96 h in data set [3] was found to be 162 µM; in data set [8], 5 µM. Also, the results for the selectivity ratio in data set [4] and in data set [5] were 99 and 82, respectively. The “Ratio CC50/IC50” value in [9] and in data set [10] was 1 each time. The EC99 was 9.5 µM in the data set with Camelpox virus [11]; 9.5 µM in the data set with Camelpox virus [12]; 9.5 µM in the data set on Camelpox virus [13]; 9.5 µM with Camelpox virus [14]; 5 µM in the data set with Camelpox virus [16]. Moreover, the Activity entry in the data set with Camelpox virus [11], in the data set on Camelpox virus [12], in the data set on Camelpox virus [13] and in the data set on Camelpox virus [14] was “Dose-dependent effect” each time.

For `Nc1ncnc2c1ncn2C[C@@H](CO)OCP(=O)(O)O`, the EC50 is 0.5 µM with Camelpox virus [1], 0.5 µM in the data set with Camelpox virus [2], 1 µM with Camelpox virus [6] and 1.4 µM with Camelpox virus [7]. The CC50 at 96 h in data set [3] worked out at 32 µM; in data set [8], 1 µM. The selectivity ratio came to 66 in data set [4] and 60 in data set [5]. For the same compound, the “Ratio CC50/IC50” value in data set [9] and in data set [10] was 1 each time. Besides, the Activity result in the data set with Camelpox virus [11], with Camelpox virus [12], in the data set with Camelpox virus [13] and with Camelpox virus [14] was “Dose-dependent effect” throughout. Moreover, the EC99 with Camelpox virus [12] came to 1 µM; in the data set on Camelpox virus [14], 2 µM.

As to `Nc1ncnc2c1ncn2CCOCP(=O)(O)O` [ADEFOVIR], the concentration giving a half-maximal response (EC50) is > 183 µM with Camelpox virus [1], > 183 µM in the data set with Camelpox virus [2], 162 µM in the data set with Camelpox virus [6] and > 183 µM in the data set on Camelpox virus [7]. In addition, the CC50 at 96 h in data set [3] was 211 µM; in [8], 76 µM. Also, the selectivity ratio in data set [4] and in data set [5] was < 1 each time. Besides, the “Ratio CC50/IC50” value in data set [9] is recorded as 0.5; in data set [10], <0.4.

As to `Nc1ncnc2c1ncn2C[C@H]1COP(=O)(O)CO1`, the EC50 in the data set with Camelpox virus [1] was found to be 0.2 µM; with Camelpox virus [2], 0.1 µM; with Camelpox virus [6] it was 1.6 µM; in the data set with Camelpox virus [7], 3.1 µM. Further, the CC50 at 96 h was found to be 63 µM in data set [3] and 3 µM in [8]. In addition, the results for the selectivity ratio in data set [4] and in [5] were 393 and 441, respectively. In addition, the “Ratio CC50/IC50” value is on record as 2 in data set [9] and 1 in [10]. Moreover, the values for the 99% effect concentration (EC99) in the data set on Camelpox virus [11], in the data set with Camelpox virus [12] and with Camelpox virus [14] were 3 µM, 2 µM and 6 µM, respectively. The Activity entry with Camelpox virus [11], with Camelpox virus [12], in the data set on Camelpox virus [13] and with Camelpox virus [14] was “Dose-dependent effect” throughout.

For `Nc1nc(NC(CO)C(=O)O)c2ncn(CCOCP(=O)(O)O)c2n1` (racemic), the EC50 in the data set with Camelpox virus [1] was found to be 54.5 µM; in the data set with Camelpox virus [2], 55.7 µM; in the data set with Camelpox virus [6] it was 81.8 µM; in the data set on Camelpox virus [7], 93.4 µM. Besides, the 50% cytotoxic concentration (CC50) at 96 h is 3 µM in [3] and 2 µM in data set [8]. Besides, the selectivity ratio in data set [4] and in data set [5] was 0.1 in each case. For the same compound, the “Ratio CC50/IC50” value in data set [9] and in data set [10] was 0.03 each time.

Turning to `Nc1nc2c(ncn2CCOCP(=O)(O)O)c(=O)[nH]1` [GS-438], the EC50 in the data set on Camelpox virus [1] is 3.3 µM; with Camelpox virus [2], 5.5 µM; in the data set on Camelpox virus [6], 2.9 µM; in the data set with Camelpox virus [7] it was 4.4 µM. Moreover, the CC50 at 96 h in data set [3] is 1 µM; in data set [8], 0.3 µM. Moreover, the selectivity ratio in [4] turned out to be 0.3; in [5] it was 0.2. The “Ratio CC50/IC50” value in data set [9] and in data set [10] was 0.1 in each case.

For `CC(C)(C)C(=O)OCOP(=O)(COC(CO)Cn1cnc(N)nc1=O)OCOC(=O)C(C)(C)C` (stereo unspecified), the EC50 in the data set on Camelpox virus [1] amounted to 0.02 µM; in the data set on Camelpox virus [2], 0.02 µM; with Camelpox virus [6], 0.6 µM; in the data set on Camelpox virus [7], 0.3 µM. In addition, the CC50 at 96 h amounted to 5 µM in data set [3] and 1 µM in [8]. Moreover, the selectivity ratio in [4] and in [5] was 250 each time. The “Ratio CC50/IC50” value in [9] stood at 2; in data set [10], 4. Besides, in the data set on Camelpox virus [11], the Activity result was “Dose-dependent effect”.

Turning to `Nc1nc(NCCP(=O)(O)O)c2ncn(CCOCP(=O)(O)O)c2n1`, the EC50 in the data set with Camelpox virus [1], with Camelpox virus [2], in the data set on Camelpox virus [6] and in the data set on Camelpox virus [7] was > 127 µM in each case. Besides, the figures for the cytotoxic concentration (CC50) at 96 h in [3] and in [8] were 43 µM and 59 µM, respectively. Also, the selectivity ratio in data set [4] and in data set [5] was < 0.3 in each case. In addition, the “Ratio CC50/IC50” value in data set [9] and in data set [10] was <0.5 throughout.

For `C[C@@H](O)[C@H](Nc1nc(N)nc2c1ncn2CCOCP(=O)(O)O)C(=O)O`, the EC50 in the data set on Camelpox virus [1] is 112 µM; in the data set with Camelpox virus [2] it was 112 µM; in the data set with Camelpox virus [6], > 128 µM; with Camelpox virus [7], > 128 µM. For the same compound, the CC50 at 96 h was determined as 39 µM in data set [3] and 19 µM in [8]. Moreover, the selectivity ratio in data set [4] and in data set [5] was 0.3 in each case. Further, the “Ratio CC50/IC50” value in data set [9] and in data set [10] was <0.2 in each case.

Turning to `CN(C)c1ncnc2c1ncn2CCOCP(=O)(O)O`, the EC50 with Camelpox virus [1] was determined as 29.4 µM; with Camelpox virus [2], 24.6 µM; in the data set on Camelpox virus [6], 8.5 µM; with Camelpox virus [7], 10.9 µM. In addition, the CC50 at 96 h stood at 22 µM in data set [3] and 1 µM in data set [8]. The selectivity ratio in data set [4] and in data set [5] was 1 each time. The “Ratio CC50/IC50” value in data set [9] and in data set [10] was 0.1 each time.

`Nc1nc(NC(Cc2ccccc2)C(=O)O)c2ncn(CCOCP(=O)(O)O)c2n1` (racemic): the EC50 in the data set on Camelpox virus [1], in the data set with Camelpox virus [2], with Camelpox virus [6] and in the data set with Camelpox virus [7] was > 115 µM in each case. Further, the CC50 at 96 h in [3] stood at 101 µM; in [8], 27 µM. The selectivity ratio in data set [4] and in [5] was < 1 each time. Moreover, the “Ratio CC50/IC50” value in [9] and in data set [10] was <0.2 in each case.

In the case of `NC1=NC(OC[C@@H]2CP(=O)(O)CO2)=CC(N)N1O` (stereo partly specified), the 50% effective concentration (EC50) in the data set with Camelpox virus [1] is 5.2 µM; with Camelpox virus [2], 7.6 µM; in the data set on Camelpox virus [6], 16.1 µM; in the data set with Camelpox virus [7] it was 18.4 µM. Also, the CC50 at 96 h amounted to 147 µM in data set [3] and 43 µM in data set [8]. Moreover, the selectivity ratio in data set [4] was determined as 28; in data set [5], 19. Besides, the “Ratio CC50/IC50” value in data set [9] was 3; in [10], 2.

As a reminder, the EC50 is the midpoint of the concentration-response curve. Broadly, the CC50 is the concentration that lowers cell viability or growth by half. A lower CC50 goes with greater toxicity to the cells. A word on the EC99: it is the concentration needed for an effect of 99%.
